# Legend:
# Format in all cases: functional
# Staphylococcus aureus [1] = assay: Antimicrobial activity against vancomycin-resistant Staphylococcus aureus assessed as resistant isolates by microdilution method
# Summary of the method: (§1)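 CLSI broth microdilution MICs in cation-adjusted Mueller-Hinton broth, read visually as the lowest concentration with no visible growth. Percent of isolates classed susceptible or resistant was assigned using CLSI breakpoints.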
# Staphylococcus aureus [2] = assay: Antimicrobial activity against vancomycin resistant Staphylococcus aureus VRS-4 expressing SCCmec type 4 element by microdilution method
# Summary of the method: (§2)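 Broth microdilution per CLSI in cation-adjusted Mueller-Hinton broth. Antibiotic powders were reconstituted per CLSI. The MIC was read visually as the lowest drug concentration with no visible growth. S. aureus ATCC 29213 and E. faecalis ATCC 29212 served as control strains. VISA and VRSA isolates came from the NARSA program.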
# Staphylococcus aureus [3] = assay: Antimicrobial activity against vancomycin intermediate Staphylococcus aureus NRS-402 expressing SCCmec type 2 element by microdilution method
# Summary of the method: (§3)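 MIC by broth microdilution in cation-adjusted Mueller-Hinton broth, following CLSI guidelines; antibiotic powders reconstituted per CLSI. Read visually as the lowest drug concentration well with no visible growth. S. aureus ATCC 29213 and E. faecalis ATCC 29212 served as control strains. CA-MRSA: hospital patients culture-positive within 48 h of admission. DNSSA: patient blood isolates. VISA: obtained from the NARSA program.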
# Staphylococcus aureus [4] = assay: Antimicrobial activity against vancomycin resistant Staphylococcus aureus VRS-2 expressing SCCmec type 2 element by microdilution method; summary of the method: as §2
# Staphylococcus aureus [5] = assay: Antimicrobial activity against vancomycin resistant Staphylococcus aureus VRS-9 expressing SCCmec type 2 element by microdilution method; summary of the method: as §2
# Staphylococcus aureus [6] = assay: Antimicrobial activity against vancomycin intermediate Staphylococcus aureus NRS-68 expressing SCCmec type 2 element by microdilution method; summary of the method: as §3
# Staphylococcus aureus [7] = assay: Bactericidal activity against daptomycin-nonsusceptible Staphylococcus aureus assessed as antibiotic concentration that reduced the number of viable cells by =>99.9% by colony count method
# Summary of the method: (§4)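 MBC per CLSI guidelines. It was taken as the antibiotic concentration giving ≥99.9% reduction in viable cells, based on colony counts from the growth control well and rejection values from Pearson's tables.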
# Staphylococcus aureus [8] = assay: Bactericidal activity against vancomycin-resistant Staphylococcus aureus assessed as antibiotic concentration that reduced the number of viable cells by =>99.9% by colony count method; conditions: Staphylococcus aureus
# Summary of the method: (§5)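 MBC per CLSI following microdilution in cation-adjusted Mueller-Hinton broth. Defined as the concentration giving ≥99.9% reduction in viable cells, judged from colony counts of the growth control well against Pearson rejection-value tables. CA-MRSA isolates were hospital patients' isolates with positive MRSA culture within 48 h of admission.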
# Staphylococcus aureus [9] = assay: Antimicrobial activity against vancomycin resistant Staphylococcus aureus VRS-5 expressing SCCmec type 2 element by microdilution method; summary of the method: as §2
# Staphylococcus aureus [10] = assay: Antimicrobial activity against community-acquired methicillin-resistant Staphylococcus aureus assessed as susceptible isolates by microdilution method
# Summary of the method: (§6)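 MICs by CLSI broth microdilution in cation-adjusted Mueller-Hinton broth, read visually as the lowest concentration with no visible growth. Percentages of susceptible or resistant isolates assigned using CLSI breakpoints. Isolates: CA-MRSA (n = 92, positive within 48 h of admission) and DNSSA (n = 7, blood).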
# Staphylococcus aureus [11] = assay: Antimicrobial activity against vancomycin-resistant Staphylococcus aureus by microdilution method; summary of the method: as §2
# Staphylococcus aureus [12] = assay: Antimicrobial activity against vancomycin intermediate Staphylococcus aureus NRS-26 expressing SCCmec type 2 element by microdilution method; summary of the method: as §3
# Staphylococcus aureus [13] = assay: Antimicrobial activity against community-acquired methicillin-resistant Staphylococcus aureus assessed as resistant isolates by microdilution method; summary of the method: as §6
# Staphylococcus aureus [14] = assay: Antimicrobial activity against vancomycin intermediate Staphylococcus aureus NRS-17 expressing SCCmec type 2 element by microdilution method; summary of the method: as §3
# Staphylococcus aureus [15] = assay: Antimicrobial activity against vancomycin intermediate Staphylococcus aureus NRS-73 expressing SCCmec type 4d element by microdilution method; summary of the method: as §3
# Staphylococcus aureus [16] = assay: Bactericidal activity against vancomycin-intermediate Staphylococcus aureus assessed as antibiotic concentration that reduced the number of viable cells by =>99.9% by colony count method; summary of the method: as §4
# Staphylococcus aureus [17] = assay: Antimicrobial activity against daptomycin-nonsusceptible Staphylococcus aureus assessed as resistant isolates by microdilution method; summary of the method: as §6
# Staphylococcus aureus [18] = assay: Antimicrobial activity against community-acquired methicillin-resistant Staphylococcus aureus by microdilution method; summary of the method: as §3
# Staphylococcus aureus [19] = assay: Antimicrobial activity against vancomycin intermediate Staphylococcus aureus NRS-18 expressing SCCmec type 2 element by microdilution method; summary of the method: as §3
# Staphylococcus aureus [20] = assay: Antimicrobial activity against vancomycin resistant Staphylococcus aureus VRS-1 expressing SCCmec type 2 element by microdilution method; summary of the method: as §2
# Staphylococcus aureus [21] = assay: Antimicrobial activity against vancomycin-resistant Staphylococcus aureus assessed as susceptible isolates by microdilution method; summary of the method: as §1
# Staphylococcus aureus [22] = assay: Antimicrobial activity against vancomycin resistant Staphylococcus aureus VRS-7 expressing SCCmec element by microdilution method; summary of the method: as §2
# Staphylococcus aureus [23] = assay: Antimicrobial activity against daptomycin-nonsusceptible Staphylococcus aureus assessed as susceptible isolates by microdilution method; summary of the method: as §6
# Staphylococcus aureus [24] = assay: Antimicrobial activity against vancomycin intermediate Staphylococcus aureus NRS-27 expressing SCCmec type 2 element by microdilution method; summary of the method: as §3
# Staphylococcus aureus [25] = assay: Antimicrobial activity against vancomycin intermediate Staphylococcus aureus NRS-118 expressing SCCmec type 1 element by microdilution method; summary of the method: as §3
# Staphylococcus aureus [26] = assay: Antimicrobial activity against vancomycin intermediate Staphylococcus aureus NRS-76 expressing SCCmec type 2 element by microdilution method; summary of the method: as §2
# Staphylococcus aureus [27] = assay: Antimicrobial activity against vancomycin intermediate Staphylococcus aureus NRS-74 expressing SCCmec type 2 element by microdilution method; summary of the method: as §3
# Staphylococcus aureus [28] = assay: Antimicrobial activity against vancomycin resistant Staphylococcus aureus VRS-3 expressing SCCmec type 4 element by microdilution method; summary of the method: as §2
# Staphylococcus aureus [29] = assay: Antimicrobial activity against vancomycin intermediate Staphylococcus aureus NRS-23 expressing SCCmec type 2 element by microdilution method; summary of the method: as §3
# Staphylococcus aureus [30] = assay: Antimicrobial activity against vancomycin-intermediate Staphylococcus aureus assessed as resistant isolates by microdilution method; summary of the method: as §1
# Staphylococcus aureus [31] = assay: Antimicrobial activity against vancomycin intermediate Staphylococcus aureus NRS-404 expressing SCCmec type 2 element by microdilution method; summary of the method: as §3
# Staphylococcus aureus [32] = assay: Antimicrobial activity against vancomycin intermediate Staphylococcus aureus NRS-22 expressing SCCmec type 2 element by microdilution method; summary of the method: as §3
# Staphylococcus aureus [33] = assay: Antimicrobial activity against vancomycin resistant Staphylococcus aureus VRS-8 expressing SCCmec element by microdilution method; summary of the method: as §2
# Staphylococcus aureus [34] = assay: Antimicrobial activity against vancomycin intermediate Staphylococcus aureus NRS-3 expressing SCCmec type 2 element by microdilution method; summary of the method: as §3
# Staphylococcus aureus [35] = assay: Antimicrobial activity against vancomycin resistant Staphylococcus aureus VRS-10 expressing SCCmec type 2 element by microdilution method; summary of the method: as §2
# Staphylococcus aureus [36] = assay: Antimicrobial activity against daptomycin-nonsusceptible Staphylococcus aureus by microdilution method; conditions: Staphylococcus aureus; summary of the method: as §3
# Staphylococcus aureus [37] = assay: Antimicrobial activity against vancomycin intermediate Staphylococcus aureus NRS-51 expressing SCCmec type 2 element by microdilution method; summary of the method: as §3
# Staphylococcus aureus [38] = assay: Antimicrobial activity against vancomycin-intermediate Staphylococcus aureus by microdilution method; summary of the method: as §2
# Staphylococcus aureus [39] = assay: Antimicrobial activity against vancomycin intermediate Staphylococcus aureus NRS-4 expressing SCCmec type 2 element by microdilution method; summary of the method: as §3
# Staphylococcus aureus [40] = assay: Antimicrobial activity against vancomycin-intermediate Staphylococcus aureus assessed as susceptible isolates by microdilution method
# Summary of the method: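 CLSI broth microdilution in cation-adjusted Mueller-Hinton broth. MIC is the lowest concentration well with no visible growth, read by eye. Isolates were classed susceptible from CLSI breakpoints. S. aureus ATCC 29213 and E. faecalis ATCC 29212 were used as MIC control strains.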
# Staphylococcus aureus [41] = assay: Antimicrobial activity against vancomycin resistant Staphylococcus aureus VRS-6 expressing SCCmec type 2 element by microdilution method; summary of the method: as §2
# Staphylococcus aureus [42] = assay: Antimicrobial activity against vancomycin intermediate Staphylococcus aureus NRS-24 expressing SCCmec type 2 element by microdilution method; summary of the method: as §3
# Staphylococcus aureus [43] = assay: Bactericidal activity against community-acquired methicillin-resistant Staphylococcus aureus assessed as antibiotic concentration that reduced the number of viable cells by =>99.9% by colony count method; summary of the method: as §5
# Staphylococcus aureus [44] = assay: Antimicrobial activity against vancomycin intermediate Staphylococcus aureus NRS-403 expressing SCCmec type 2 element by microdilution method; summary of the method: as §3
# Staphylococcus aureus [45] = assay: Antimicrobial activity against vancomycin intermediate Staphylococcus aureus NRS-126 expressing SCCmec type 2 element by microdilution method; summary of the method: as §3
# Staphylococcus aureus [46] = assay: Antimicrobial activity against vancomycin intermediate Staphylococcus aureus NRS-19 expressing SCCmec type 2 element by microdilution method; summary of the method: as §3
compound,measurement,setting,value
CCC[C@@H]1C[C@@H](C(=O)N[C@@H]([C@H]2O[C@H](SC)[C@H](O)[C@@H](O)[C@H]2O)[C@H](C)Cl)N(C)C1 [CLINDAMYCIN],Activity,Staphylococcus aureus [1],100%
same,MIC,Staphylococcus aureus [2],> 64 µg/mL
same,MIC,Staphylococcus aureus [3],> 64 µg/mL
same,MIC,Staphylococcus aureus [4],> 64 µg/mL
same,MIC,Staphylococcus aureus [5],> 64 µg/mL
same,MIC,Staphylococcus aureus [6],> 64 µg/mL
same,MBC50,Staphylococcus aureus [7],>64 µg/mL
same,MBC,Staphylococcus aureus [8],> 64 µg/mL
same,MIC,Staphylococcus aureus [9],> 64 µg/mL
same,Activity,Staphylococcus aureus [10],64%
same,MIC,Staphylococcus aureus [11],> 64 µg/mL
same,MIC50,Staphylococcus aureus [11],> 64 µg/mL
same,MIC90,Staphylococcus aureus [11],> 64 µg/mL
same,MIC,Staphylococcus aureus [12],> 64 µg/mL
same,Activity,Staphylococcus aureus [13],36%
same,MIC,Staphylococcus aureus [14],0.06 µg/mL
same,MIC,Staphylococcus aureus [15],0.06 µg/mL
same,MBC50,Staphylococcus aureus [16],>64 µg/mL
same,MBC90,Staphylococcus aureus [16],>64 µg/mL
same,MBC,Staphylococcus aureus [16]; Staphylococcus aureus,> 0.12 µg/mL
same,Activity,Staphylococcus aureus [17],86%
same,MIC50,Staphylococcus aureus [18],0.12 µg/mL
same,MIC90,Staphylococcus aureus [18],> 64 µg/mL
same,MIC,Staphylococcus aureus [19],> 64 µg/mL
same,MIC,Staphylococcus aureus [20],> 64 µg/mL
same,Activity,Staphylococcus aureus [21],0%
same,MIC,Staphylococcus aureus [22],> 64 µg/mL
same,Activity,Staphylococcus aureus [23],14%
same,MIC,Staphylococcus aureus [24],> 64 µg/mL
same,MIC,Staphylococcus aureus [25],> 64 µg/mL
same,MIC,Staphylococcus aureus [26],0.06 µg/mL
same,MIC,Staphylococcus aureus [27],> 64 µg/mL
same,MIC,Staphylococcus aureus [28],> 64 µg/mL
same,MIC,Staphylococcus aureus [29],> 64 µg/mL
same,Activity,Staphylococcus aureus [30],83%
same,MIC,Staphylococcus aureus [31],0.06 µg/mL
same,MIC,Staphylococcus aureus [32],> 64 µg/mL
same,MIC,Staphylococcus aureus [33],> 64 µg/mL
same,MIC,Staphylococcus aureus [34],> 64 µg/mL
same,MIC,Staphylococcus aureus [35],> 64 µg/mL
same,MIC50,Staphylococcus aureus [36],> 64 µg/mL
same,MIC,Staphylococcus aureus [37],> 64 µg/mL
same,MIC50,Staphylococcus aureus [38],> 64 µg/mL
same,MIC90,Staphylococcus aureus [38],> 64 µg/mL
same,MIC,Staphylococcus aureus [39],> 64 µg/mL
same,Activity,Staphylococcus aureus [40],17%
same,MIC,Staphylococcus aureus [41],> 64 µg/mL
same,MIC,Staphylococcus aureus [42],> 64 µg/mL
same,MBC50,Staphylococcus aureus [43],8 µg/mL
same,MBC,Staphylococcus aureus [43]; Staphylococcus aureus,> 1 µg/mL
same,MIC,Staphylococcus aureus [44],> 64 µg/mL
same,MIC,Staphylococcus aureus [45],> 64 µg/mL
same,MIC,Staphylococcus aureus [46],> 64 µg/mL
